Laboratory results reported in ChEMBL document CHEMBL1159121, “Synthesis, in vitro structure-activity relationship, and in vivo studies of 2-arylthiazolidine-4-carboxylic acid amides as anticancer agents” (Bioorg Med Chem, 2010).

Tests used:
M14 = assay: Growth inhibition of human M14 cells; assay type: functional
HOP-62 = assay: Growth inhibition of human HOP62 cells; assay type: functional
[1] = Antiproliferative activity against human WM164 cells after 48 hrs by SRB assay; assay type: functional, cell-based; details: WM164, 48 h
Outline: (§1)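 Melanoma lines and control fibroblasts grown at 37 °C, 5% CO2, then exposed to a wide concentration range for 48 h in round-bottom 96-well plates. Fixed with 10% TCA, stained with SRB, protein read at 560 nm. IC50 (50% growth inhibition versus untreated) obtained by nonlinear regression.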

MDA-MB-435 = assay: Growth inhibition of human MDA-MB-435 cells; assay type: functional
[2] = Cytotoxicity against human fibroblasts after 48 hrs by SRB assay; assay type: cell-based; details: Fibroblast; outline: as §1
A498 = assay: Growth inhibition of human A498 cells; assay type: functional
DU-145 = assay: Growth inhibition of human DU145 cells; assay type: functional
TK-10 = assay: Growth inhibition of human TK10 cells; assay type: functional
[3] = Antiproliferative activity against mouse B16-F1 cells after 48 hrs by SRB assay; assay type: functional, cell-based; details: B16-F1, 48 h; outline: as §1
SNB-19 = assay: Growth inhibition of human SNB19 cells; assay type: functional
MOLT-4 = assay: Growth inhibition of human MOLT4 cells; assay type: functional
NCI-H522 = assay: Growth inhibition of human NCI-H522 cells; assay type: functional
IGROV-1 = assay: Growth inhibition of human IGROV1 cells; assay type: functional
SF-295 = assay: Growth inhibition of human SF295 cells; assay type: functional
SK-OV-3 = assay: Growth inhibition of human SKOV3 cells; assay type: functional
OVCAR-4 = assay: Growth inhibition of human OVCAR4 cells; assay type: functional
RH7777 = assay: Cytotoxicity against rat RH7777 cells after 96 hrs by SRB assay; assay type: cell-based; details: RH7777, 96 h
Outline: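 Prostate lines in RPMI1640/10% FBS; RH7777 in DMEM/10% FBS. Cells TCA-fixed, stained with 0.4% SRB, absorbance read at 540 nm. IC50 from nonlinear regression of % survival against concentration.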

786-0 = assay: Growth inhibition of human 786-0 cells; assay type: functional
NCI-H322M = assay: Growth inhibition of human NCI-H322M cells; assay type: functional
SW-620 = assay: Growth inhibition of human SW620 cells; assay type: functional
SK-MEL-28 = assay: Growth inhibition of human SK-MEL-28 cells; assay type: functional
UACC-257 = assay: Growth inhibition of human UACC257 cells; assay type: functional
ACHN = assay: Growth inhibition of human ACHN cells; assay type: functional
[4] = read-out: LC50 (the source's name)

CCCCCCCCCCCCCCCCNC(=O)[C@@H]1CSC(c2ccc(NC(C)=O)cc2)N1 (mixture of isomers)
GI50 (M14): 0.17 µM
TGI (M14): 0.33 µM
CC50 (M14; [4]): 0.62 µM
GI50 (HOP-62): 0.2 µM
TGI (HOP-62): 0.38 µM
CC50 (HOP-62; [4]): 0.7 µM
IC50 [1]: 1.1 µM
GI50 (MDA-MB-435): 0.15 µM
TGI (MDA-MB-435): 0.3 µM
CC50 (MDA-MB-435; [4]): 0.6 µM
IC50 [2]: 16 µM
GI50 (A498): 0.94 µM
TGI (A498): 2.2 µM
CC50 (A498; [4]): 4.97 µM
GI50 (DU-145): 0.27 µM
TGI (DU-145): 0.63 µM
CC50 (DU-145; [4]): 2.15 µM
GI50 (TK-10): 0.65 µM
TGI (TK-10): 2.11 µM
CC50 (TK-10; [4]): 5.4 µM
IC50 [3]: 2.2 µM
GI50 (SNB-19): 0.19 µM
TGI (SNB-19): 0.4 µM
CC50 (SNB-19; [4]): 0.82 µM
GI50 (MOLT-4): 0.15 µM
TGI (MOLT-4): 0.34 µM
CC50 (MOLT-4; [4]): 0.79 µM
GI50 (NCI-H522): 3.81 µM
TGI (NCI-H522): 20.7 µM
CC50 (NCI-H522; [4]): > 100 µM
GI50 (IGROV-1): 0.17 µM
TGI (IGROV-1): 0.34 µM
CC50 (IGROV-1; [4]): 0.65 µM
GI50 (SF-295): 0.28 µM
TGI (SF-295): 1.06 µM
CC50 (SF-295; [4]): 4.09 µM
GI50 (SK-OV-3): 0.38 µM
TGI (SK-OV-3): 1.13 µM
CC50 (SK-OV-3; [4]): 3.48 µM
GI50 (OVCAR-4): 0.23 µM
TGI (OVCAR-4): 0.49 µM
CC50 (OVCAR-4; [4]): 0.12 µM
IC50 (RH7777): 6.8 µM
GI50 (786-0): 0.22 µM
TGI (786-0): 0.42 µM
CC50 (786-0; [4]): 0.77 µM
GI50 (NCI-H322M): 0.28 µM
TGI (NCI-H322M): 0.85 µM
CC50 (NCI-H322M; [4]): 3.22 µM
GI50 (SW-620): 0.21 µM
TGI (SW-620): 0.43 µM
CC50 (SW-620; [4]): 0.89 µM
GI50 (SK-MEL-28): 0.13 µM
TGI (SK-MEL-28): 0.26 µM
CC50 (SK-MEL-28; [4]): 0.52 µM
GI50 (UACC-257): 1.48 µM
TGI (UACC-257): 3.16 µM
CC50 (UACC-257; [4]): 6.71 µM
GI50 (ACHN): 0.21 µM
